Data published in the M2OR odorant receptor database.

The compounds below were run against T1, OR2W1 (Homo sapiens) (UniProt Q9Y3N9). Settings: stereoisomer not certain.
T1 sequence (whole entry): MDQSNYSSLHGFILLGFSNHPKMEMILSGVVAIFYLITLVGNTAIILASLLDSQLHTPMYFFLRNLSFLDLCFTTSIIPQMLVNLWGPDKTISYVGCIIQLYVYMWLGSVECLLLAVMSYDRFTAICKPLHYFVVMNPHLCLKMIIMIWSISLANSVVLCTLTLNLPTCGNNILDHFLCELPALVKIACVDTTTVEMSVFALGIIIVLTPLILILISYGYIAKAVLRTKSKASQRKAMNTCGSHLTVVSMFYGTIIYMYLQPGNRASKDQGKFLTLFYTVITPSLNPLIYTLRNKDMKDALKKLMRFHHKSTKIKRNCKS
Method in brief: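 Each entry records the cell line, G-protein, co-transfected protein and tags used. Methods varied with the source, often transient luciferase assays in mammalian cell lines. A receptor–molecule pair is called responsive (active) if the original authors judged its signal statistically different from baseline and non-responsive (inactive) otherwise.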

Odorant receptor agonist call, active:
CCCCOC=O
C=C(C)C1CCC(C)C(=O)C1 (centres undefined)
C=C(C)C1CC=C(C)CC1 (centres undefined)
CCCCCC(=O)CC(C)=O
CC(C)=CCCC(C)CCO (centres undefined)
CCCC1CCCC(=O)O1 (centres undefined)
CCCCCCCC1CCC(=O)O1 (centres undefined)
CC(=O)OCC=Cc1ccccc1
CCC(C)CCC(=O)[O-] (centres undefined)
CC(=O)OCCc1ccccc1
CCC(=O)C(=O)CC
CCCSSSCCC
CCCCCC=CC=O
CCCCC(=O)CC
CCCC(=O)OC
CCOC(=O)CC(C)C

Odorant receptor agonist call, inactive:
O=C(O)C=Cc1ccc(O)cc1
CCCCCCC(=O)[O-].[H+]
CCOC(C)OCC
CSSc1ccoc1C
CCCCCO
CCCC(C)=O
C=CC(=O)CC
CC=O
CSCCCO
Cc1cccc(C)c1O
CSCSC
CCCC(O)CC(=O)OCC (centres undefined)
COC1=C(C)OC(C)C1=O (centres undefined)
CCCCC(=O)O
CCC(S)C(C)=O (centres undefined)
CC=CC(=O)C1=C(C)C=CCC1(C)C
CCCCCC=O
C=Cc1ccc(OCCCCOc2ccc(C=C)cc2)cc1
